Reference: ChEMBL document CHEMBL3994644, “Discovery of AAT-008, a novel, potent, and selective prostaglandin EP4 receptor antagonist” (Bioorg Med Chem Lett, 2017)
≈ marks a conversion by molar mass, not a printed value.

What was measured:
[1] = Volume of distribution at steady state in cynomolgus monkey at 1 mg/kg, iv; type: ADME, organism-based, Macaca fascicularis; conditions: in vivo, read-out: Vdss
Summary of the method: (§1)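 A single intravenous injection at 1 mg/kg was given. Plasma concentration–time data gave total clearance (CL_total, mL/min/kg) and steady-state volume of distribution (Vd_ss, L/kg). Values are mean SD of N = 4 animals per species.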

[2] = target: CYP2C19 (Homo sapiens, UniProt P33261); assay: Inhibition of CYP2C19 (unknown origin) at 1 uM relative to control; type: ADME
Chain of CYP2C19 (P33261 whole entry): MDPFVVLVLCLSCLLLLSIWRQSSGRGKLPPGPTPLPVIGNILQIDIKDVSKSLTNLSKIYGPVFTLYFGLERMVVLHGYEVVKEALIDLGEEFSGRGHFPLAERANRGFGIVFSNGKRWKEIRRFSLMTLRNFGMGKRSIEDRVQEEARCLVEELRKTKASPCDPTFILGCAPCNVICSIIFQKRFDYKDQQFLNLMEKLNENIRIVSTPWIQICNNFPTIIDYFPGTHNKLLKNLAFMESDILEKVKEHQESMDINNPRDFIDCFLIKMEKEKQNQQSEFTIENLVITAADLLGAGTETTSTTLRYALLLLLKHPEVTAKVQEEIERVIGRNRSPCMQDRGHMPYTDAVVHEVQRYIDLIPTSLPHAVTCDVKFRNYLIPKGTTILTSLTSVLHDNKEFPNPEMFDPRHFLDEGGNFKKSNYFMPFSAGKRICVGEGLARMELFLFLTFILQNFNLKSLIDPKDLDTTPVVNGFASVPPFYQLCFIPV
Summary of the method: (§2)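 CYP1A, CYP2C9, CYP2C19, CYP2D6 and CYP3A activities were each tested with 1 µM test article. Results are given as percent inhibition of enzyme activity.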

[3] = target: T1, Prostaglandin E2 receptor EP3 subtype (Homo sapiens, UniProt P43115); assay: Antagonist activity at human EP3 receptor
T1 sequence (P43115 whole entry): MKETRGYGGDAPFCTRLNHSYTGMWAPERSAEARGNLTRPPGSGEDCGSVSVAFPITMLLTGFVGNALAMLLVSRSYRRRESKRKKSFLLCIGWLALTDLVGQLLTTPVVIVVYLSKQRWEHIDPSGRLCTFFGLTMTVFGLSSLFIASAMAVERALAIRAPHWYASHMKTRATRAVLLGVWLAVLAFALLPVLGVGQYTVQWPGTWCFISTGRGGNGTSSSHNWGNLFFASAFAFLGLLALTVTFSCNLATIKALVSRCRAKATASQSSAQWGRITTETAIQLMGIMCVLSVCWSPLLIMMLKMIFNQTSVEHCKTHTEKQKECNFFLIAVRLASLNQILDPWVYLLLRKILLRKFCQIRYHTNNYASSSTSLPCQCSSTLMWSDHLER

[4] = Solubility of the compound in pH 1.2 simulated gastric fluid; type: physicochemical
[5] = Tmax in Beagle dog at 1 mg/kg, po; type: ADME, organism-based, Canis lupus familiaris; conditions: in vivo
Summary of the method: (§3)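 Single 1 mg/kg dose given IV or PO to rats, dogs and monkeys. Plasma pharmacokinetic parameters were derived and reported as mean SD, N = 4.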

[6] = target: Prostaglandin E2 receptor EP4 subtype (Homo sapiens, UniProt P35408); assay: Displacement of [3H]PGE from human EP4 receptor expressed in HEK293 cell membranes
Chain of Prostaglandin E2 receptor EP4 subtype (Homo sapiens, UniProt P35408) (P35408 whole entry): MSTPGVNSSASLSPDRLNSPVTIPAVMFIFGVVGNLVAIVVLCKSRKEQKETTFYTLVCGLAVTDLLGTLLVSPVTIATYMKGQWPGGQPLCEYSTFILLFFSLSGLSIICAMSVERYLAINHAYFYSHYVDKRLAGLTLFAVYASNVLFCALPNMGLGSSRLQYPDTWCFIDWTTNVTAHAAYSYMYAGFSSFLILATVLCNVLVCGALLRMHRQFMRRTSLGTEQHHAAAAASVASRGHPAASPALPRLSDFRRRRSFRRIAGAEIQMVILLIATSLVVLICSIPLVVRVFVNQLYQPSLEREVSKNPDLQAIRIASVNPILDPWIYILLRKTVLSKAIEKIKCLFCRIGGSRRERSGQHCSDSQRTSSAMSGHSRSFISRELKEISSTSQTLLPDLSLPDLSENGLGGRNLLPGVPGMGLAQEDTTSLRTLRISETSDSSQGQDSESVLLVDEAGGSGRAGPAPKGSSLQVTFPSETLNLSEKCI
Summary of the method: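 Membrane binding assay using [3H]PGE2 with membranes from HEK-293 cells expressing human EP4. The value is expressed as Ki.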

[7] = target: CYP2C9 (Homo sapiens, UniProt P11712); assay: Inhibition of CYP2C9 (unknown origin) at 1 uM relative to control; type: ADME; summary of the method: as §2
Chain of CYP2C9 (P11712 whole entry): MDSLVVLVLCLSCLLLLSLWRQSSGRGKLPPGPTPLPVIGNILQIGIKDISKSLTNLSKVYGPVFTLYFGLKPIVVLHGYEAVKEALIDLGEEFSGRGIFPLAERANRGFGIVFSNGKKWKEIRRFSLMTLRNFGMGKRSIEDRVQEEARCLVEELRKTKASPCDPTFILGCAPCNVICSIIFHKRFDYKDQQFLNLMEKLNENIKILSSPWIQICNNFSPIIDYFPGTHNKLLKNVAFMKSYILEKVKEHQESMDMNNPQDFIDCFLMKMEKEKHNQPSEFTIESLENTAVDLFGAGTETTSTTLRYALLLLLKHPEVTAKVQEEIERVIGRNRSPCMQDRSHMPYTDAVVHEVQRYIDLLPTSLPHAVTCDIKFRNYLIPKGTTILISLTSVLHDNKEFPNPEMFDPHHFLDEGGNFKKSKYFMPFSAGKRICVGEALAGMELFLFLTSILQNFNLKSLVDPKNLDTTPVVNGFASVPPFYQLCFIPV

[8] = AUC (0 to infinity) in Beagle dog at 1 mg/kg, po; type: ADME, organism-based, Canis lupus familiaris; parameters: dose 1 mg/kg, time infinity, route oral; conditions: in vivo; summary of the method: as §3
[9] = AUC (0 to infinity) in Sprague-Dawley rat at 1 mg/kg, iv; type: ADME, organism-based; parameters: dose 1 mg/kg, route intravenous, time infinity; conditions: in vivo; summary of the method: as §3
[10] = Oral bioavailability in Beagle dog at 1 mg/kg; type: ADME, organism-based, Canis lupus familiaris; conditions: in vivo; summary of the method: as §3
[11] = test system: Rattus norvegicus; assay: Analgesic activity in po dosed rat assessed as inhibition of carrageenan-induced mechanical hyperalgesia measured at 1 hr post dose; type: functional
Summary of the method: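 Rats dosed orally. Mechanical hyperalgesia was induced with carrageenan and assessed 1 h post dose. The value is the minimum effective dose (MED, mg/kg PO).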

[12] = test system: Rattus norvegicus; assay: Analgesic activity in po dosed rat model of chronic inflammatory pain assessed as inhibition of CFA-induced weight bearing deficit; type: functional
Summary of the method: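 Chronic inflammatory pain was modelled in rats with CFA and read out as weight bearing deficit after oral dosing. The value is the minimum effective dose (MED, mg/kg PO).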

[13] = target: Prostaglandin E2 receptor EP2 subtype (Homo sapiens, UniProt P43116); assay: Antagonist activity at human EP2 receptor
Chain of Prostaglandin E2 receptor EP2 subtype (P43116 whole entry): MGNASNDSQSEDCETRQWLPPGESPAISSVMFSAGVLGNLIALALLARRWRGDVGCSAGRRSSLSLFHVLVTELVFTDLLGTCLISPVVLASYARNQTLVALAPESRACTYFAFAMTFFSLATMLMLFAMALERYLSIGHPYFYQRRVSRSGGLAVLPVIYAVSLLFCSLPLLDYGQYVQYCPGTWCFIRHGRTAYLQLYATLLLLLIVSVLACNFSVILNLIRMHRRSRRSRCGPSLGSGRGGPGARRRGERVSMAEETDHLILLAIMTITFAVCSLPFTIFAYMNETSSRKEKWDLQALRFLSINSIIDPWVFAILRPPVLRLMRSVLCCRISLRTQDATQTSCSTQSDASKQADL

[14] = AUC (0 to infinity) in Beagle dog at 1 mg/kg, iv; type: ADME, organism-based, Canis lupus familiaris; parameters: dose 1 mg/kg, time infinity, route intravenous; conditions: in vivo; summary of the method: as §3
[15] = Lipophilicity, log D of the compound at pH 7.4; type: physicochemical; conditions: buffer
[16] = target: T2, Thromboxane A2 receptor (Homo sapiens, UniProt P21731); assay: Antagonist activity at human platelet TP receptor
T2 sequence (P21731 whole entry): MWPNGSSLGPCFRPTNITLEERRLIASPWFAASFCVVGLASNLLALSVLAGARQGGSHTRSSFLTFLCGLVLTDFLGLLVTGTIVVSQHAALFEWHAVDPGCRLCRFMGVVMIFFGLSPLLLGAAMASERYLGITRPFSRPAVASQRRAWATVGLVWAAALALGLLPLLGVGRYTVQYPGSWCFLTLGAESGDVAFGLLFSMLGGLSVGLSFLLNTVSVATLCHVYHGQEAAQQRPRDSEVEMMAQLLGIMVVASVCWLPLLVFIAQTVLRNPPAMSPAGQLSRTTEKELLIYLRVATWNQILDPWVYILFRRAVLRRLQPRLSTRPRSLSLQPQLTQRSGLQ

[17] = Elimination half life in Sprague-Dawley rat at 1 mg/kg, iv; type: ADME, organism-based; conditions: in vivo, read-out: beta t1/2 (converted); summary of the method: as §3
[18] = Elimination half life in cynomolgus monkey at 1 mg/kg, po; type: ADME, organism-based, Macaca fascicularis; conditions: in vivo, read-out: beta t1/2 (converted); summary of the method: as §3
[19] = Half life in human liver microsomes; type: ADME, microsome
[20] = Total clearance in Beagle dog at 1 mg/kg, iv; type: ADME, organism-based, Canis lupus familiaris; conditions: in vivo; summary of the method: as §1
[21] = target: Prostaglandin F2-alpha receptor (Homo sapiens, UniProt P43088); assay: Antagonist activity at human FP receptor
Chain of Prostaglandin F2-alpha receptor (P43088 whole entry): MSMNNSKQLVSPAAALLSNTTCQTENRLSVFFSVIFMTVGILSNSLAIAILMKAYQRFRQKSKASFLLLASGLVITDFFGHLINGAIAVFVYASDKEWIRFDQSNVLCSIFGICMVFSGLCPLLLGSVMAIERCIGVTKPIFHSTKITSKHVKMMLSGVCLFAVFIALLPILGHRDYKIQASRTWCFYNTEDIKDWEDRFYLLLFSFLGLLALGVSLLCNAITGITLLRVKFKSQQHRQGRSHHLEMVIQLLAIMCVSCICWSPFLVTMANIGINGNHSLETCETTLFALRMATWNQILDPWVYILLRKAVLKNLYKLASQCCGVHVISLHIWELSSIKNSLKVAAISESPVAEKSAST

[22] = Tmax in cynomolgus monkey at 1 mg/kg, po; type: ADME, organism-based, Macaca fascicularis; conditions: in vivo
Summary of the method: (§4)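 Oral administration of the compound; Tmax is from plasma concentration–time profiles. Values are mean SD of N = 4 animals per species.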

[23] = target: Prostacyclin receptor (Homo sapiens, UniProt P43119); assay: Antagonist activity at human IP receptor
Chain of Prostacyclin receptor (P43119 whole entry): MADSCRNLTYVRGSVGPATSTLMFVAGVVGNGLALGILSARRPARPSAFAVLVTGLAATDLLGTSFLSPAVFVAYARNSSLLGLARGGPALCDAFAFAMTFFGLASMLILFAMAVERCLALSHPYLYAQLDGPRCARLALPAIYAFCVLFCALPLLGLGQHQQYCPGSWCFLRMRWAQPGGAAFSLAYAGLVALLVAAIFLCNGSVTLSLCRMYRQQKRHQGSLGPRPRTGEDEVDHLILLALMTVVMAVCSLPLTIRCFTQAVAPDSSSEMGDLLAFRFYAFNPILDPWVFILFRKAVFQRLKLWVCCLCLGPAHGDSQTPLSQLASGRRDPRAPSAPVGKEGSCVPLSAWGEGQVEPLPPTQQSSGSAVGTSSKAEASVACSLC

[24] = Apparent permeability from apical to basolateral side in human Caco2 cells; type: ADME, cell-based; conditions: Caco-2
Summary of the method: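 Caco-2 monolayer permeability (Papp, apical to basolateral) was measured under constant pH, with the apical side at pH 6.5 and the basolateral side at pH 7.4.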

[25] = AUC (0 to infinity) in cynomolgus monkey at 1 mg/kg, iv; type: ADME, organism-based, Macaca fascicularis; parameters: dose 1 mg/kg, route intravenous, time infinity; conditions: in vivo; summary of the method: as §3
[26] = target: Prostaglandin E2 receptor EP4 subtype (Rattus norvegicus, UniProt P43114); assay: Antagonist activity at rat recombinant EP4 receptor assessed as inhibition of PGE2-induced cAMP level by cell based assay; type: functional; conditions: read-out: pA2 (converted)
Chain of Prostaglandin E2 receptor EP4 subtype (Rattus norvegicus, UniProt P43114) (P43114 whole entry): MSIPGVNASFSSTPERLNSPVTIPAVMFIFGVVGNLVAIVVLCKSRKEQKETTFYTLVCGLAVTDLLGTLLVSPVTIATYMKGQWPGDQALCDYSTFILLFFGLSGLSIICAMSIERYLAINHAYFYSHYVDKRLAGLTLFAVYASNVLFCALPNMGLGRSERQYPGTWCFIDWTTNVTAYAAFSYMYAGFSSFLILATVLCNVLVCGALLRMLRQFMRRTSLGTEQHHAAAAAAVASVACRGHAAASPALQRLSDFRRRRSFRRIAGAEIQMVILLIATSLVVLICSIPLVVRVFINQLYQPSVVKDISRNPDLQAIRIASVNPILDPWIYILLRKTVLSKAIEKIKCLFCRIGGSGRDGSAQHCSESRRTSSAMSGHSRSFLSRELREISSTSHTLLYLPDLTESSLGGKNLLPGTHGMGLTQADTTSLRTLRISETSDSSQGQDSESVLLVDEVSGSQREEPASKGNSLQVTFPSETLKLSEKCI
Summary of the method: (§5)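 Functional antagonism was measured as inhibition of PGE2-induced cAMP in cells transfected with rodent EP4 (mouse or rat). The value is expressed as pA2.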

[27] = target: CYP2D6 (Homo sapiens, UniProt P10635); assay: Inhibition of CYP2D6 (unknown origin) at 1 uM relative to control; type: ADME; summary of the method: as §2
Chain of CYP2D6 (P10635 whole entry): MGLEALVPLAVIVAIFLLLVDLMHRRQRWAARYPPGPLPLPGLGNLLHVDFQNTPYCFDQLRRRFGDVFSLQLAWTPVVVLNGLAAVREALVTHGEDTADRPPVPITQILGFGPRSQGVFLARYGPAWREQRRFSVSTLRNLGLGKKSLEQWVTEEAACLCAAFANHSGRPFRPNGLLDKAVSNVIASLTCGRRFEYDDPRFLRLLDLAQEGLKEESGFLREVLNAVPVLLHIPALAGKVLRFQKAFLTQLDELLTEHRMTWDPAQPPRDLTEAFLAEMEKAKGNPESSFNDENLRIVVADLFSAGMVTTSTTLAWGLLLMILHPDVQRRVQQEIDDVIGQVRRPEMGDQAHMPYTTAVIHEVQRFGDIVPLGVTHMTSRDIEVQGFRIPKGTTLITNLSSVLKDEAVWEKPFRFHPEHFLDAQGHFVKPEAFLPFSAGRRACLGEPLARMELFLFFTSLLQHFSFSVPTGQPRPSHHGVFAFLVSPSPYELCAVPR

[28] = Cmax in cynomolgus monkey at 1 mg/kg, po; type: ADME, organism-based, Macaca fascicularis; parameters: dose 1 mg/kg, route oral; conditions: in vivo; summary of the method: as §3
[29] = Tmax in Sprague-Dawley rat at 1 mg/kg, po; type: ADME, organism-based; conditions: in vivo; summary of the method: as §4
[30] = Total clearance in cynomolgus monkey at 1 mg/kg, iv; type: ADME, organism-based, Macaca fascicularis; conditions: in vivo; summary of the method: as §1
[31] = target: Prostaglandin E receptor 4 (Canis lupus familiaris, UniProt Q9TU16); assay: Antagonist activity at dog recombinant EP4 receptor
Chain of Prostaglandin E receptor 4 (Q9TU16 whole entry): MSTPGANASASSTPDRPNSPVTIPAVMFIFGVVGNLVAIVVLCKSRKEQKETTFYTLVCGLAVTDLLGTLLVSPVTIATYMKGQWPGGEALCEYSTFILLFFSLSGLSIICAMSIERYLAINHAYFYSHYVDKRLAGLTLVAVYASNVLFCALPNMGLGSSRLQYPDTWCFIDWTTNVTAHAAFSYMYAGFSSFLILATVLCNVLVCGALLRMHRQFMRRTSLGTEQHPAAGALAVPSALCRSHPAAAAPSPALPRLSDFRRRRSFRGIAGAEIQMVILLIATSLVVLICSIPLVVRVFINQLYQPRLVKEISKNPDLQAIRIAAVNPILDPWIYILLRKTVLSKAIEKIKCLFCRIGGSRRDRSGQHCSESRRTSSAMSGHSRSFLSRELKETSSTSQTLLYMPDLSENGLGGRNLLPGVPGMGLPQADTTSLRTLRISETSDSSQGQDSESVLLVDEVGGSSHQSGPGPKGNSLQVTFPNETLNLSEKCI

[32] = target: Prostaglandin E2 receptor EP4 subtype (Mus musculus, UniProt P32240); assay: Antagonist activity at mouse recombinant EP4 receptor assessed as inhibition of PGE2-induced cAMP level by cell based assay; type: functional; conditions: read-out: pA2 (converted); summary of the method: as §5
Chain of Prostaglandin E2 receptor EP4 subtype (Mus musculus, UniProt P32240) (P32240 whole entry): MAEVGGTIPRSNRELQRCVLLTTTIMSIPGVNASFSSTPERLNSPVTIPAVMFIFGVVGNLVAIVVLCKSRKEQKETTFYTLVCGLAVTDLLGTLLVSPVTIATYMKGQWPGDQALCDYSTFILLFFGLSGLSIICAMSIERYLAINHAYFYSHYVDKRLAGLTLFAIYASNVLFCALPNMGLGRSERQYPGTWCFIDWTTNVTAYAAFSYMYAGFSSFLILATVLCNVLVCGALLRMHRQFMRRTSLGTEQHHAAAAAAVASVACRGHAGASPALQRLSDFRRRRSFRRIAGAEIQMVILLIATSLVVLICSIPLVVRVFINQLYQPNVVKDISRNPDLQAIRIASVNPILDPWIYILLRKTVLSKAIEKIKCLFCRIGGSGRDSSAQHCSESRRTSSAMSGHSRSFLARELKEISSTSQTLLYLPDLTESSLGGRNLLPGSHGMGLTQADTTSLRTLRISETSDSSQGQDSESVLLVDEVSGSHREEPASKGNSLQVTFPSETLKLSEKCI

- Vd [1]: 4.7 L/kg
- inhibition at 1 µM [2]: < 5%
- IC50 [3]: > 20000 nM
- Ki [3]: > 6000 nM
- solubility [4]: 0.29 µg/mL (≈ 0.699 µM)
- Tmax [5]: 0.438 h
- IC50 [6]: 2.4 nM
- Ki [6]: 0.97 nM
- inhibition at 1 µM [7]: < 5%
- AUC(0-inf) [8]: 6080 ng·h/mL
- AUC(0-inf) [9]: 9620 ng·h/mL
- bioavailability [10]: 80.6%
- IC50 [13]: 1890 nM
- Ki [13]: 1840 nM
- AUC(0-inf) [14]: 7490 ng·h/mL
- logD [15]: 0.7
- Ki [16]: > 6000 nM
- half-life [17]: 4.59 h
- half-life [18]: 21.9 h
- half-life [19]: > 2 h
- clearance [20]: 2.3 mL/min/kg
- Ki [21]: > 6000 nM
- Tmax [22]: 8 h
- Ki [23]: > 6000 nM
- Papp A→B [24]: 20.1 ×10⁻⁶ cm/s
- AUC(0-inf) [25]: 3390 ng·h/mL
- Kb [26]: 4.57 nM
- inhibition at 1 µM [27]: < 5%
- Cmax [28]: 76 ng/mL
- Tmax [29]: 0.75 h
- clearance [30]: 5.31 mL/min/kg
- Ki [31]: 38 nM
- Kb [32]: 1 nM
SMILES: C[C@H](NC(=O)c1cc(Cl)cnc1Oc1cccc(F)c1)c1ccc(C(=O)O)cc1
- inhibition [11]: Dose-dependent effect
- minimal effective dose ([11]; read-out: MED): 1 mg/kg
- inhibition [12]: Dose-dependent effect
- minimal effective dose ([12]; read-out: MED): 1 mg/kg
